Assay outcomes: PubChem, several laboratories
The list is not random: actives were taken first. Their share in the collection is about 5.1%.
STAT3 activator – increases IL-6 driven STAT3 reporter signal | AID 871 | U3A cells, IL-6 STAT3-luciferase reporter, luminescence; 100% = signal with IL-6 EC80 alone | activation (% of control), % at 5.6 µM | 190,000 tested, 0.91% active;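 active = activation above the screen-wide mean of compound activation plus 3 SD, cut at about 130% in these data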
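Test system: STAT3-luciferase reporter U3A cells; Detection: reporter luminescence signal; Times: 1 h compound pre-exposure, 6 h IL-6 stimulation, 37 °C; Benchmarks: IL-6-only high control; Also added: IL-6 stimulus at 33 ng/mL final.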
APP 5'UTR act – APP 5'UTR luciferase reporter activation; 190,000 tested, 1% active; activation, % at 2 µM; SH-SY5Y APP 5'UTR luciferase reporter, luminescence; zero percent = DMSO vehicle wells;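 active = activation above a set limit, based on mean plus 3 SD of controls, cut at about 140% in these data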
STAT1 act – STAT1 signaling activation. NIH 3T3 STAT1-luciferase reporter, IFN-gamma, luminescence; 100% = IFN-gamma alone, no compound. activation (% of control), % at 5.5 µM. 200,000 tested, 2.6% active;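 active = activation above the screen-wide mean activation plus 3 SD, cut at about 130% in these data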
STAT3 inh – reduces IL-6 driven STAT3 reporter signal; U3A cells, IL-6 STAT3-luciferase reporter, luminescence; host cell line lacks STAT1; 190,000 tested, 0.89% active; inhibition, % at 5.5 µM;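 active = inhibition above the mean inhibition across all screened compounds plus 3 SD, cut at about 44% in these data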
NF-kB neuron act – raises NF-kB expression in human neuronal cells; NF-kB reporter expression; stronger effect = higher value; fold change at 12.5 µM; 190,000 tested, 1.6% active; in the data active = fold change above about 3.3
STAT1 inh – STAT1 signaling inhibition. NIH 3T3 STAT1-luciferase reporter, IFN-gamma, luminescence. inhibition, % at 5.5 µM. 200,000 tested, 0.35% active;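 active = inhibition above a set limit, the mean inhibition across all tested compounds plus 3 SD, cut at about 34% in these data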
A number is an active result; n = inactive; x = no result shown.

SMILES	STAT3 activator	APP 5'UTR act	STAT1 act	STAT3 inh	NF-kB neuron act	STAT1 inh
COC(=O)c1sccc1NC(=O)COc1ccc(C)cc1	n	n	n	n	n	n
CCc1c(C)nc(SCC(=O)c2cccs2)c(C#N)c1C	149	n	136	n	n	n
CC(=O)CSc1ncnc2c1cnn2-c1ccccc1	n	n	n	n	7.2	n
C=CCOc1c(CNc2cccc(C(=O)O)c2)cccc1OC	n	n	145	n	n	n
Cc1ccc(Nc2cc(-n3cccn3)ncn2)c(C)c1	n	n	141	n	3.5	n
Cc1cccn2c(N)c(-c3ccccc3)nc12	134	n	n	n	n	n
O=[N+]([O-])c1ccc2c(c1)nc1n2CCCCC1	n	n	n	n	n	n
CCOc1ccc(-c2cn(CCC#N)cn2)cc1	n	n	n	n	n	n
COc1ccc(C2Nc3ccccc3C(=O)N2c2ccc(C)cc2)cc1COc1ccccn1 (centres undefined)	n	n	131	n	n	n
C/C(=N\NC(=O)C(=O)Nc1cccc(C(F)(F)F)c1)c1ccc(Cl)s1	n	n	n	n	n	n
COc1cc(/C=C2/NC(=O)N(Cc3ccccc3F)C2=O)cc(OC)c1O	n	n	n	n	n	n
CCc1ccc(C2CC(c3ccco3)=NN2S(C)(=O)=O)cc1 (centres undefined)	n	155	138	n	4.8	n
COc1ccc(S(=O)(=O)NNC(=O)c2ccccc2-n2cccc2)cc1	n	n	n	n	n	n
COc1ccc(-c2nnc(SCC(=O)c3cccs3)o2)cc1	n	n	134	n	3.7	n
Cc1ccc(/C=N/NC(=O)c2cccs2)s1	n	n	n	n	n	n
CCCOc1ccc(C2NC(=S)NC(c3ccccc3)=C2C(=O)Nc2ccc(C)cc2)cc1OC (centres undefined)	n	n	n	n	n	n
O=C(c1cnccn1)N1CCN(S(=O)(=O)c2ccc3ccccc3c2)CC1	n	n	n	n	n	n
Cn1c(SCc2nc3ccccc3c(=O)[nH]2)nc2ccccc21	n	n	n	n	n	n
O=[N+]([O-])c1ccc(OCCn2cnc3ccccc32)cc1	n	n	n	n	n	n
CCOC(=O)Cc1csc(/C(=N/O)C(N)=O)n1	n	n	n	n	n	n
O=C(c1ccc2c3c(cccc13)CC2)C1CCCN(C(=O)c2ccc(=O)[nH]c2)C1 (centres undefined)	n	n	n	n	n	n
Cc1nn(C)c(Cl)c1CN1CCCC(CO)(Cc2ccccc2)C1 (centres undefined)	n	n	n	n	n	n
COc1ccc(C(=O)NCCSCc2ccc(C)cc2)cc1	n	n	n	n	n	n
O=C(CCCc1ccccc1)Nc1cccc(C(=O)O)c1	n	n	n	73.0	n	71.2
O=C(OCc1cn(-c2ccc(Cl)c(Cl)c2)nn1)c1ccccc1	n	n	n	n	n	n
SMILES	STAT3 activator	APP 5'UTR act	STAT1 act	STAT3 inh	NF-kB neuron act	STAT1 inh
O=C(Oc1ccc(-c2cnc3ccccc3n2)cc1)c1ccc(Cl)c([N+](=O)[O-])c1	n	138	n	n	n	n
CCc1cc2c(=O)n(CC(C)C)cnc2s1	n	n	n	n	n	n
CC(NS(=O)(=O)c1cccc(Cl)c1)C(=O)Nc1ccc(-c2nc3ccccc3s2)cc1 (centres undefined)	n	n	n	n	n	n
COc1ccc(NC(=O)CN(C)S(=O)(=O)c2cccc3nsnc23)cc1	n	n	n	n	n	n
CC(C)(C)c1ccc(/C=N/Nc2ccc(C(=O)O)cc2)cc1	n	n	n	88	4.5	74
CCn1c(COc2ccc(C)cc2)nnc1SCC(=O)Nc1cc(OC)ccc1OC	n	n	n	n	n	n
Cc1nc2sc(-c3ccccc3)nn2c(=O)c1Br	n	n	147	n	4.5	n
Oc1ccc(/C=N/NC2=NCCCCC2)cc1	n	n	n	n	n	n
COc1ccc(C(=O)Nc2nc(C)c(C)s2)cc1OC	n	n	139	n	n	n
[O-]/C(=C(\C(=S)Nc1ccc(SC(F)F)cc1)[n+]1ccccc1)c1ccc(Cl)cc1Cl	n	n	n	n	4.7	n
COc1cc(S(=O)(=O)n2nc(C)cc2C)c(OC)cc1Cl	n	n	n	n	n	n
COc1ccc(Br)cc1/C=N/Nc1cccc(C(=O)O)c1	n	n	n	n	n	n
c1ccc2nc(-c3nccs3)ccc2c1	n	n	131.2	n	n	n
CCOC(=O)C1C(=O)CC(C)(O)C(C(=O)OCC)C1c1ccc2c(c1)OCO2 (centres undefined)	n	n	n	n	x	n
COc1cccc(NC(=O)Nc2cccc(C(=O)O)c2)c1	n	n	n	92	n	88
CNCc1nc2ccccc2[nH]1	n	n	n	n	n	n
CCN(Cc1ccccc1)S(=O)(=O)c1ccc(S(=O)(=O)N(Cc2ccccn2)Cc2ccco2)cc1	n	n	n	n	n	n
Cc1cccc(/C(N)=N/OC(=O)c2ccco2)c1	n	163	n	n	6.4	n
O=C(CSc1nc2ccccc2s1)N1c2ccccc2Sc2ccc(Cl)cc21	n	n	n	n	n	n
COc1ccc(OC)c(/C=C2\SC(=S)N(Cc3cccnc3)C2=O)c1	n	n	n	n	3.9	n
O=C(Nc1nc(-c2cccs2)cs1)c1ccc(Cl)cc1	n	n	n	n	n	n
Cc1cnc(NC(=O)c2cncc(Br)c2)s1	n	181	136	n	4	n
O=C(Nc1ccc(F)cc1)c1ccc(-n2cncn2)c([N+](=O)[O-])c1	n	n	n	n	n	n
CCCc1c(C)c2cccc(C)c2[nH]c1=O	n	n	n	n	n	n
N#C/C(=C\c1cccs1)C(=O)NCc1ccccc1	n	n	n	n	n	n
SMILES	STAT3 activator	APP 5'UTR act	STAT1 act	STAT3 inh	NF-kB neuron act	STAT1 inh
CC(C)c1ccc(CNc2ccc([N+](=O)[O-])cn2)cc1	n	n	138	n	n	n
O=c1cc(CN2CCc3ccccc32)nc2sccn12	134	n	n	n	n	n
N/C(=N\OC(=O)Cc1cccc2ccccc12)c1ccccn1	n	n	n	n	6.1	n
CCOc1c2ccc(C(=O)NCCc3cccs3)cc2nn1CC	n	n	144	n	n	n
CCOC(=O)CNC(=O)CSc1nnc(NC(=O)c2ccc(C)cc2)s1	n	n	n	72	n	59
Cc1cccc(C)c1NC(=S)/C(=C(\[O-])c1cccs1)[n+]1ccccc1	n	n	n	n	n	n
O=C(NC1=NCCS1)c1cccc(OC(F)F)c1	n	150	140	n	4.1	n
CCc1ccc2oc(-c3ccc(OC)cc3)cc(=Nc3cccc(C(=O)O)c3)c2c1	n	204	n	n	7.2	n
